Experimental data taken from ChEMBL document CHEMBL4387700, “A novel, potent, and orally bioavailable thiazole HCV NS5A inhibitor for the treatment of hepatitis C virus” (Eur J Med Chem, 2019).

Columns and labels:
[1] = Volume of distribution at steady state in Sprague-Dawley rat at 1 mg/kg, iv by HPLC-MS/MS analysis; type: ADME, organism-based; details: in vivo, read-out: Vdss
In short: (§1)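 Male Sprague-Dawley rats, 330–380 g, 9–10 weeks old, n = 3, jugular-cannulated 1 day ahead and fasted. Dosed iv 1.0 mg/kg or orally 5.0 mg/kg. Cannula blood was drawn at 0, 2, 5 (iv only), 15, 30 min and 1, 2, 4, 6, 8, 24 h. Plasma was assayed by HPLC-MS/MS, with non-compartmental analysis. The iv vehicle was DMA/propylene glycol (20/80, v/v).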

[2] = Volume of distribution at steady state in Beagle dog at 0.1 mg/kg, iv by HPLC-MS/MS analysis; type: ADME, organism-based, Canis lupus familiaris; details: in vivo, read-out: Vdss
In short: (§2)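 Male Beagle dogs, 9–10 months old, n = 3, dosed iv 0.1 mg/kg or orally 0.5 mg/kg. Blood was drawn at 0, 2, 5 (iv only), 15, 30 min and 1, 2, 4, 6, 8, 24 h and kept on ice. Plasma was assayed by HPLC-MS/MS, with non-compartmental analysis. The iv formulation was a solution in DMA/propylene glycol (20/80, v/v).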

[3] = Half life in Sprague-Dawley rat at 5 mg/kg, po by HPLC-MS/MS analysis; type: ADME, organism-based; details: in vivo; in short: as §1
[4] = Tmax in Sprague-Dawley rat at 5 mg/kg, po by HPLC-MS/MS analysis; type: ADME, organism-based; details: in vivo; in short: as §1
[5] = Cmax in Sprague-Dawley rat at 5 mg/kg, po by HPLC-MS/MS analysis; type: ADME, organism-based; design: dose 5 mg/kg, route oral; details: in vivo; in short: as §1
[6] = AUC in Beagle dog at 0.5 mg/kg, po by HPLC-MS/MS analysis; type: ADME, organism-based, Canis lupus familiaris; details: in vivo; in short: as §2
[7] = AUC in Sprague-Dawley rat at 5 mg/kg, po by HPLC-MS/MS analysis; type: ADME, organism-based; details: in vivo; in short: as §1
[8] = Plasma clearance in Sprague-Dawley rat at 1 mg/kg, iv by HPLC-MS/MS analysis; type: ADME, organism-based; in short: as §1
[9] = Cytotoxicity against human HuH7 cells assessed as reduction in cell viability by MTS assay; type: cell-based, Huh-7
In short: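 Viability of Huh-7 cells was read by MTS assay.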

[10] = target: T1, Nonstructural protein 5A (Hepatitis C virus) (UniProt Q5L478); test: Potency index, ratio of daclatasvir EC50 to test compound EC50 for inhibition of NS5A in HCV genotype 1b infected in human HuH7 replicon cells; type: cell-based; details: Hepatitis C virus subtype 1b
T1 sequence (whole entry): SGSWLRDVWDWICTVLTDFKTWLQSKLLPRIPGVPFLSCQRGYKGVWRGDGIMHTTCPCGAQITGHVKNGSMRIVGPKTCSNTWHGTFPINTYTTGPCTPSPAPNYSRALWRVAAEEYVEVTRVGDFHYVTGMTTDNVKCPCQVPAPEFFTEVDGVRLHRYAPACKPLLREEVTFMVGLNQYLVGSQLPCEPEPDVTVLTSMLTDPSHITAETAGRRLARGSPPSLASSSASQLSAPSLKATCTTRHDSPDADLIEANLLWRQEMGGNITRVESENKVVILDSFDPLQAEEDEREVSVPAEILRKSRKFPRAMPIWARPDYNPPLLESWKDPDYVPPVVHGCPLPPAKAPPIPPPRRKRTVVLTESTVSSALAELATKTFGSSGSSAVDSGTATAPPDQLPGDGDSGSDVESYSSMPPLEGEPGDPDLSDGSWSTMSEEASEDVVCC

[11] = Plasma clearance in Beagle dog at 0.1 mg/kg, iv by HPLC-MS/MS analysis; type: ADME, organism-based, Canis lupus familiaris; in short: as §2
[12] = Half life in Sprague-Dawley rat at 1 mg/kg, iv by HPLC-MS/MS analysis; type: ADME, organism-based; details: in vivo; in short: as §1
[13] = Half life in Beagle dog at 0.1 mg/kg, iv by HPLC-MS/MS analysis; type: ADME, organism-based, Canis lupus familiaris; details: in vivo; in short: as §2
[14] = AUC in Sprague-Dawley rat at 1 mg/kg, iv by HPLC-MS/MS analysis; type: ADME, organism-based; details: in vivo; in short: as §1
[15] = AUC in Beagle dog at 0.1 mg/kg, iv by HPLC-MS/MS analysis; type: ADME, organism-based, Canis lupus familiaris; details: in vivo; in short: as §2
[16] = Cmax in Beagle dog at 0.5 mg/kg, po by HPLC-MS/MS analysis; type: ADME, organism-based, Canis lupus familiaris; design: dose 0.5 mg/kg, route oral; details: in vivo; in short: as §2
[17] = Tmax in Beagle dog at 0.5 mg/kg, po by HPLC-MS/MS analysis; type: ADME, organism-based, Canis lupus familiaris; details: in vivo; in short: as §2
[18] = Half life in Beagle dog at 0.5 mg/kg, po by HPLC-MS/MS analysis; type: ADME, organism-based, Canis lupus familiaris; details: in vivo; in short: as §2
[19] = Oral bioavailability in Sprague-Dawley rat at 5 mg/kg by HPLC-MS/MS analysis; type: ADME, organism-based; details: in vivo; in short: as §1
[20] = Oral bioavailability in Beagle dog at 0.5 mg/kg by HPLC-MS/MS analysis; type: ADME, organism-based, Canis lupus familiaris; details: in vivo; in short: as §2
[21] = Toxicity in Sprague-Dawley rat assessed as death at 1 mg/kg, iv; type: organism-based; details: in vivo
In short: (§3)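 Male Sprague-Dawley rats, 330–380 g, 9–10 weeks old, n = 3, were quarantined 1 week and jugular-cannulated 1 day before dosing. They were fasted, then given a single intravenous (1.0 mg/kg; DMA/propylene glycol 20/80, v/v) or oral (5.0 mg/kg) dose. Deaths, body weight and clinical observations were monitored with blood sampling through 24 h.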

[22] = Toxicity in Beagle dog assessed as death at 0.1 mg/kg, iv; type: organism-based, Canis lupus familiaris; details: in vivo
In short: (§4)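 Male Beagle dogs, 9–10 months old, n = 3, were given a single intravenous (0.1 mg/kg) or oral (0.5 mg/kg) dose. The intravenous solution was in DMA/propylene glycol (20/80, v/v). Dose volume was set by pre-dose body weight. Blood was sampled up to 24 h. Deaths, body weight and clinical observations were recorded during the pharmacokinetic study.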

[23] = Toxicity in Sprague-Dawley rat assessed as effect on body weight at 1 mg/kg, iv; type: organism-based; details: in vivo; in short: as §3
[24] = Toxicity in Beagle dog assessed as effect on clinical observations at 0.5 mg/kg, po; type: organism-based, Canis lupus familiaris; details: in vivo; in short: as §4
[25] = Toxicity in Beagle dog assessed as effect on body weight at 0.5 mg/kg, po; type: organism-based, Canis lupus familiaris; details: in vivo; in short: as §4
[26] = Toxicity in Beagle dog assessed as death at 0.5 mg/kg, po; type: organism-based, Canis lupus familiaris; details: in vivo; in short: as §4
[27] = Toxicity in Sprague-Dawley rat assessed as death at 5 mg/kg, po; type: organism-based; details: in vivo; in short: as §3
[28] = Toxicity in Sprague-Dawley rat assessed as effect on body weight at 5 mg/kg, po; type: organism-based; details: in vivo; in short: as §3
[29] = Toxicity in Sprague-Dawley rat assessed as effect on clinical observations at 5 mg/kg, po; type: organism-based; details: in vivo; in short: as §3
[30] = Toxicity in Beagle dog assessed as effect on body weight at 0.1 mg/kg, iv; type: organism-based, Canis lupus familiaris; details: in vivo; in short: as §4
[31] = Toxicity in Sprague-Dawley rat assessed as effect on clinical observations at 1 mg/kg, iv; type: organism-based; details: in vivo; in short: as §3
[32] = Toxicity in Beagle dog assessed as effect on clinical observations at 0.1 mg/kg, iv; type: organism-based, Canis lupus familiaris; details: in vivo; in short: as §4

With O=C(N[C@@H](C(=O)N1CCC[C@H]1c1ncc(-c2ccc(-c3ccc(-c4cnc([C@@H]5CCCN5C(=O)[C@H](NC(=O)C5CC5)c5ccccc5)s4)cc3)cc2)s1)c1ccccc1)C1CC1 the Vd [1] was 1.3 L/kg, the Vd [2] was 1.6 L/kg and the half-life [3] was 20.4 h. It also gave a Tmax [4] of 3.3 h, a Cmax [5] of 305 ng/mL and an AUC [6] of 1620 ng·h/mL. For the same compound, the AUC [7] was 14500 ng·h/mL, the clearance [8] was 1.1 mL/min/kg and the CC50 [9] was greater than 50 µM. The Ratio EC50 [10] was 3, the clearance [11] was 1.3 mL/min/kg and the half-life [12] was 18.3 h. The half-life [13] was 19.2 h, the AUC [14] was 16300 ng·h/mL and the AUC [15] was 1390 ng·h/mL. It also gave a Cmax [16] of 94.9 ng/mL, a Tmax [17] of 2.5 h and a half-life [18] of 21.4 h. The bioavailability [19] was 22%, the bioavailability [20] was 23.3% and the Activity [21] was “Non-Toxic”. For the same compound, the Activity [22] was “Non-Toxic”, the Activity [23] was “Non-Toxic” and the Activity [24] was “Non-Toxic”. The Activity [25] was “Non-Toxic”, the Activity [26] was “Non-Toxic” and the Activity [27] was “Non-Toxic”. For the same compound, the Activity [28] was “Non-Toxic”, the Activity [29] was “Non-Toxic” and the Activity [30] was “Non-Toxic”. The Activity [31] was “Non-Toxic” and the Activity [32] was “Non-Toxic”.
